# Activity calls are given as the source filed them. The rule behind the calls is not given here.
# Experiments:
# hERG (KCNH2) = hERG (KCNH2) (Homo sapiens, UniProt Q12809); test: Inhibition of human ERG at 10 uM relative to control
# Mus musculus [1] = test: Anti-obesity activity in C57BL/6J mouse model of diet-induced obesity assessed as increase in VO2 at 10 mg/kg, ip dosed daily for 8 weeks by indirect calorimetry; type: functional, organism-based
# Method in brief: (§1)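 Daily ip dosing of C57BL/6J mice on high-fat diet (60% fat calories), starting at 12 weeks of age, for eight weeks. Mice were housed singly in an eight-chamber open-circuit indirect calorimetry system and monitored for 72 h in the fed state. VO2 and VCO2 were recorded. RER = VCO2/VO2; heat production = (3.185 + 1.232 × RER) × VO2. n = 5/group; means SEM.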
# Mus musculus [2] = test: Anti-obesity activity in C57BL/6J mouse model of diet-induced obesity assessed as suppression of 5-HT levels in serum at 10 mg/kg, ip dosed daily for 8 weeks by LC-MS/MS analysis; type: functional, organism-based
# Method in brief: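 C57BL/6J mice, 12 weeks old, on high-fat diet (60% fat calories) were dosed daily ip with vehicle or 10 mg/kg for eight weeks. Serum was isolated from cardiac-puncture blood and 5-HT was quantified by LC-MS/MS. n = 5/group; means SEM.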
# Mus musculus [3] = test: Anti-hepatic steatosis activity in C57BL/6J mouse model of diet-induced obesity assessed as reduction in plasma cholesterol level at 10 mg/kg, ip dosed daily for 8 weeks colorimetry; type: functional, organism-based
# CYP2D6 = CYP2D6 (Homo sapiens, UniProt P10635); test: Inhibition of CYP2D6 (unknown origin) at 10 uM relative to control; type: ADME
# Mus musculus [4] = test: Anti-obesity activity in C57BL/6J mouse model of diet-induced obesity assessed as reduction in adipocyte size in eWAT at 10 mg/kg, ip dosed daily for 8 weeks by H and E staining based histological analysis; type: functional, organism-based
# Method in brief: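 C57BL/6J mice, 12 weeks old, given daily ip vehicle or drug during 8 weeks of high-fat diet (60% fat calories). Sacrificed after 6 h fasting. Five-micron paraffin sections of eWAT, iWAT and BAT were deparaffinized and stained with H&E. Crown-like structures, adipocyte size, lipid droplets and multilocular cells were assessed. Scale bar 100 μm.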
# Mus musculus [5] = test: Anti-obesity activity in C57BL/6J mouse model of diet-induced obesity assessed as increase in heat production at 10 mg/kg, ip dosed daily for 8 weeks by indirect calorimetry; type: functional, organism-based; method in brief: as §1
# CYP2C9 = CYP2C9 (Homo sapiens, UniProt P11712); test: Inhibition of CYP2C9 (unknown origin) at 10 uM relative to control; type: ADME
# Mus musculus [6] = test: Anti-obesity activity in C57BL/6J mouse model of diet-induced obesity assessed as suppression of body weight gain at 10 mg/kg, ip dosed daily for 8 weeks […]; type: functional, organism-based
# Mus musculus [7] = test: Anti-obesity activity in C57BL/6J mouse model of diet-induced obesity assessed as induction of thermogenic activity by measuring increase in Ucp1 protein expression in iWAT at 10 mg/kg, ip dosed daily for 8 weeks immunohistochemistry; type: functional, organism-based
# Method in brief: (§2)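 C57BL/6J mice fed a 60% fat-calorie diet from 12 weeks of age, dosed ip daily for eight weeks. For Ucp1 mRNA, total RNA was extracted from BAT or iWAT with TRIzol and analysed by quantitative RT-PCR as relative expression. UCP1 protein was detected by immunohistochemistry on five-micron paraffin sections. n = 5/group.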
# Mus musculus [8] = test: Anti-obesity activity in C57BL/6J mouse model of diet-induced obesity assessed as suppression of 5-HT levels in brain at 10 mg/kg, ip dosed daily for 1 week by LC-MS/MS analysis; type: functional, organism-based; conditions: time 1.0 weeks
# Mus musculus [9] = test: Anti-obesity activity in C57BL/6J mouse model of diet-induced obesity assessed as suppression of 5-HT levels in serum at 10 mg/kg, ip dosed daily for 1 week by LC-MS/MS analysis; type: functional, organism-based; conditions: time 1.0 weeks
# Mus musculus [10] = test: Anti-obesity activity in C57BL/6J mouse model of diet-induced obesity assessed as reduction in adipose tissues by measuring iWAT at 10 mg/kg, ip dosed daily for 8 weeks; type: functional, organism-based
# Method in brief: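 After eight weeks of daily ip dosing at 10 mg/kg with high-fat diet (60% fat calories) in C57BL/6J mice starting at 12 weeks, gross appearance of dissected eWAT, iWAT and BAT was photographed against a 1 cm × 1 cm grid.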
# Mus musculus [11] = test: Anti-hepatic steatosis activity in C57BL/6J mouse model of diet-induced obesity assessed as reduction in plasma TG level at 10 mg/kg, ip dosed daily for 8 weeks colorimetry; type: functional, organism-based
# Mus musculus [12] = test: Anti-obesity activity in C57BL/6J mouse model of diet-induced obesity assessed as induction of thermogenic activity by measuring increase in Ucp1 mRNA expression in iWAT at 10 mg/kg, ip dosed daily for 8 weeks by RT-PCR analysis; type: functional, organism-based; method in brief: as §2
# Mus musculus [13] = test: Anti-obesity activity in C57BL/6J mouse model of diet-induced obesity assessed as effect on RER at 10 mg/kg, ip dosed daily for 8 weeks by indirect calorimetry; type: functional, organism-based; method in brief: as §1
# [14] = Drug level in ICR mouse plasma at 10 mg/kg, ip after 1 hr; type: ADME, organism-based
# Method in brief: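 Male ICR mice received 10 mg/kg ip in DMSO/PEG400/saline 5:40:55 (v/v/v), 5 mL/kg. At 1 h, heart blood was spun to plasma. Mice were perfused with heparinized saline, and brains were homogenized in 3 volumes PBS. Analyte was quantified by LC-MS/MS. Brain quantification limit 31.3 ng/g. n = 3; mean SD.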
# [15] = Stability in human liver microsomes assessed as parent compound remaining level after 30 mins; type: ADME, Microsome; conditions: read-out: Stabilty
# [16] = target: T1, Tryptophan 5-hydroxylase 1 (Homo sapiens) (UniProt P17752); test: Inhibition of Tryptophan hydroxylase 1 (unknown origin) at 1 uM incubated for 4 hrs by fluorescence based assay
# T1 sequence (whole entry): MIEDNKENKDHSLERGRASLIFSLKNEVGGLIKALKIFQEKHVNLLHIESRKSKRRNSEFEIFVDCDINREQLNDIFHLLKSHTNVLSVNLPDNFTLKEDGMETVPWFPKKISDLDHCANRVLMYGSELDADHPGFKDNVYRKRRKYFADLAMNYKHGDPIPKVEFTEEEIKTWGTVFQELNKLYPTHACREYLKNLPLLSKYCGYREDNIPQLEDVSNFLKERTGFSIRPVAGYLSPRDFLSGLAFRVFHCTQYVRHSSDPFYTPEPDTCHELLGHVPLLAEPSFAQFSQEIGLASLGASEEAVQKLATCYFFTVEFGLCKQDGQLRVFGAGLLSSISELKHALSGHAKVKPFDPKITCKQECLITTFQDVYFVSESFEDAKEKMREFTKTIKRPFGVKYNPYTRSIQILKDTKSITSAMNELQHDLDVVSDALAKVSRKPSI
# Method in brief: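 TPH1 activity was measured with a commercial fluorescence kit. Compound in DMSO was mixed with TPH1 enzyme (320 ng/reaction), then reaction solution was added. The plate was sealed, cooled to 4 °C, shaken and incubated 4 h. Quench solution was added, and fluorescence was read at ex 300 nm / em 360 nm.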
# Sequence of hERG (KCNH2) (Q12809 whole entry): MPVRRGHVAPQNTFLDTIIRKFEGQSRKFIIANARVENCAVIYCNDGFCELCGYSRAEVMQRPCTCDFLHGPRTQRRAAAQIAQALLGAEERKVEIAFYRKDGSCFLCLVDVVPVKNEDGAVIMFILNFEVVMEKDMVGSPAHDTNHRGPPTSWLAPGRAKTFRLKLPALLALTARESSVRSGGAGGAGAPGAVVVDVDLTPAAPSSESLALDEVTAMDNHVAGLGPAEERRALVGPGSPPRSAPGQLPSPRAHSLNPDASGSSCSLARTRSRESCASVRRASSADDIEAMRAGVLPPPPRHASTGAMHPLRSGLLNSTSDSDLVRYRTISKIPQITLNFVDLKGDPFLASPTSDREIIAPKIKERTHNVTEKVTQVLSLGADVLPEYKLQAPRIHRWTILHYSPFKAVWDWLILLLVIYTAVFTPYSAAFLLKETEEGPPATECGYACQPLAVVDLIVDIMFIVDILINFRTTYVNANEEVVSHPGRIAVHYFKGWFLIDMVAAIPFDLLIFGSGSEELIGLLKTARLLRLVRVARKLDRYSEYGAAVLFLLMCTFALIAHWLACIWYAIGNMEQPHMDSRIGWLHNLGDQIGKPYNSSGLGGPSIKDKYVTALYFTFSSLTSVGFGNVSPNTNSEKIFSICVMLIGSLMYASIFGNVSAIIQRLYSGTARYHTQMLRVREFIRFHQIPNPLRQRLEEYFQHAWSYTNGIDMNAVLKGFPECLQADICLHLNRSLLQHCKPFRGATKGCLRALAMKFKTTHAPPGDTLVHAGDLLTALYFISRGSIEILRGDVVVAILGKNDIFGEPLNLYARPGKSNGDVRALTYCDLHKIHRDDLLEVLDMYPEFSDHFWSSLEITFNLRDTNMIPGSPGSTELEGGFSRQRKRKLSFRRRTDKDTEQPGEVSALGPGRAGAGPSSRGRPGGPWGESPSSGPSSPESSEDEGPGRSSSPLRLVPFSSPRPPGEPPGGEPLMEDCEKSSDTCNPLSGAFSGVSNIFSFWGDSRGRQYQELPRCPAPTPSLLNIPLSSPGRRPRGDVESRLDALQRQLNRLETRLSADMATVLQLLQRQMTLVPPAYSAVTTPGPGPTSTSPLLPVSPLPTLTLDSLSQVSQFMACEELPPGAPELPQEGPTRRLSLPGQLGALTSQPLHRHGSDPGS
# Sequence of CYP2D6 (P10635 whole entry): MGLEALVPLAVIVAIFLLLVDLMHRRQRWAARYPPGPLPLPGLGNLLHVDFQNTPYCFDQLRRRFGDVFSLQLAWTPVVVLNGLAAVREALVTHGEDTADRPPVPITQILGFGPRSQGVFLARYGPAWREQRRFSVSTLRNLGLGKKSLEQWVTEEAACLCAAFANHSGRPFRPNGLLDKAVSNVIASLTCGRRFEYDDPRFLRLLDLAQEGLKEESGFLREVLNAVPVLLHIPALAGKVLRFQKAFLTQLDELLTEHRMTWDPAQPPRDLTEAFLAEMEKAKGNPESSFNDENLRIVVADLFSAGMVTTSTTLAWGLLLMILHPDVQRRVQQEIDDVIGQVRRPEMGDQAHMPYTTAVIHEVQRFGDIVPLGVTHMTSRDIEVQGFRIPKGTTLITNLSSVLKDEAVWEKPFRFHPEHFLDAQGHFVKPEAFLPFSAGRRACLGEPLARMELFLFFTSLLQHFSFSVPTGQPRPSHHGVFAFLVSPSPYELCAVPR
# Sequence of CYP2C9 (P11712 whole entry): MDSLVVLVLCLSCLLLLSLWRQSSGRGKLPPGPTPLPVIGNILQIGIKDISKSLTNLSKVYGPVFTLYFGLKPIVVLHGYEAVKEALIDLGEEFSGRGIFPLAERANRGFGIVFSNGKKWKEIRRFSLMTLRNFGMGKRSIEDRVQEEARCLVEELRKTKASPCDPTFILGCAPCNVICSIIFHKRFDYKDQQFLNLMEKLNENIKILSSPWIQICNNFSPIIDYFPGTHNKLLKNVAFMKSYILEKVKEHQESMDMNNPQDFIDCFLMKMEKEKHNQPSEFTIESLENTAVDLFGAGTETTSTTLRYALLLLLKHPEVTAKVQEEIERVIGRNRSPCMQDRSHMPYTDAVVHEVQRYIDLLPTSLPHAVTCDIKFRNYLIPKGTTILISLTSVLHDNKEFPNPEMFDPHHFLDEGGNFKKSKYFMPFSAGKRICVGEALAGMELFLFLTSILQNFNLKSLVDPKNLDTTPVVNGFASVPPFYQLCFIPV
smiles,measurement,setting,value
COc1ccc(-c2nc(-c3ccc(C[C@H](N)C(=O)O)cc3)no2)cc1-c1ccc(O)cc1.Cl,inhibition at 10 µM,hERG (KCNH2),24.3%
same,Activity,Mus musculus [1],Active
same,Activity,Mus musculus [2],Active
same,Activity,Mus musculus [3],Active
same,inhibition at 10 µM,CYP2D6,< 1%
same,Activity,Mus musculus [4],Active
same,Activity,Mus musculus [5],Active
same,inhibition at 10 µM,CYP2C9,< 1%
same,Activity,Mus musculus [6],Active
same,Activity,Mus musculus [7],inactive
same,Activity,Mus musculus [8],inactive
same,Activity,Mus musculus [9],Active
same,Activity,Mus musculus [10],Active
same,Activity,Mus musculus [11],Active
same,Activity,Mus musculus [12],Active
same,Activity,Mus musculus [13],inactive
same,concentration at 1 h,[14],3110 ng/mL
same,remaining at 0.5 h,[15],92%
same,inhibition,[16],100%
